Measurements taken from ChEMBL document CHEMBL4680134, “Structural optimization of natural product nordihydroguaretic acid to discover novel analogues as AcrB inhibitors” (Eur J Med Chem, 2020).
≈ marks a conversion by molar mass, not a printed value. Each block holds one molecule with its values, some of them ahead of it.

Tests used:
Cell membrane [1] = assay: Induction of inner membrane permeabilization in CCCP treated wild type Escherichia coli BW25113 at 64 to 256 ug/ml measured after 10 mins by Di0C2(3) probe based fluorimetric method; conditions: escherichia coli bw25113, 10 min, dose 64-256 µg/ml
In short: (§1)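 Cells left untreated or exposed to compound at 8-256 µg/mL for 10 min, then DiOC2(3) added and fluorescence followed to plateau. Cells re-energized with 0.5% glucose; membrane potential build-up read as fluorescence rise to plateau, then dissipated with CCCP.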

Cell membrane [2] = assay: Induction of inner membrane permeabilization in CCCP treated wild type Escherichia coli BW25113 at 16 ug/ml measured after 10 mins by Di0C2(3) probe based fluorimetric method; conditions: escherichia coli bw25113, 10 min, dose 16 µg/ml; in short: as §1
Cell membrane [3] = assay: Induction of inner membrane permeabilization in CCCP treated wild type Escherichia coli BW25113 measured after 10 mins by Di0C2(3) probe based fluorimetric method; conditions: escherichia coli bw25113, 10 min; in short: as §1
[4] = Growth inhibition of Escherichia coli BW25113 expressing AcrB after 18 hrs by broth microdilution assay
In short: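 MIC determined by 96-well broth microdilution in E. coli BW25113 expressing AcrB ((+)AcrB) and an isogenic acrB-deleted strain ((-)AcrB). Used to set the compound concentrations for synergy testing that produce no direct antibacterial effect.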

[5] = biological target: T1, Multidrug efflux pump subunit AcrB (Escherichia coli (strain K12)) (UniProt P31224); assay: Inhibition of AcrB in Escherichia coli BW25113 assessed as potentiation of erythromycin induced antibacterial activity by measuring fold change in erythromycin MIC at 32 ug/ml measured after 18 hrs by checkerboard titration method relative to erythromycin alone; conditions: dose 32.0 µg/ml
T1 sequence (whole entry): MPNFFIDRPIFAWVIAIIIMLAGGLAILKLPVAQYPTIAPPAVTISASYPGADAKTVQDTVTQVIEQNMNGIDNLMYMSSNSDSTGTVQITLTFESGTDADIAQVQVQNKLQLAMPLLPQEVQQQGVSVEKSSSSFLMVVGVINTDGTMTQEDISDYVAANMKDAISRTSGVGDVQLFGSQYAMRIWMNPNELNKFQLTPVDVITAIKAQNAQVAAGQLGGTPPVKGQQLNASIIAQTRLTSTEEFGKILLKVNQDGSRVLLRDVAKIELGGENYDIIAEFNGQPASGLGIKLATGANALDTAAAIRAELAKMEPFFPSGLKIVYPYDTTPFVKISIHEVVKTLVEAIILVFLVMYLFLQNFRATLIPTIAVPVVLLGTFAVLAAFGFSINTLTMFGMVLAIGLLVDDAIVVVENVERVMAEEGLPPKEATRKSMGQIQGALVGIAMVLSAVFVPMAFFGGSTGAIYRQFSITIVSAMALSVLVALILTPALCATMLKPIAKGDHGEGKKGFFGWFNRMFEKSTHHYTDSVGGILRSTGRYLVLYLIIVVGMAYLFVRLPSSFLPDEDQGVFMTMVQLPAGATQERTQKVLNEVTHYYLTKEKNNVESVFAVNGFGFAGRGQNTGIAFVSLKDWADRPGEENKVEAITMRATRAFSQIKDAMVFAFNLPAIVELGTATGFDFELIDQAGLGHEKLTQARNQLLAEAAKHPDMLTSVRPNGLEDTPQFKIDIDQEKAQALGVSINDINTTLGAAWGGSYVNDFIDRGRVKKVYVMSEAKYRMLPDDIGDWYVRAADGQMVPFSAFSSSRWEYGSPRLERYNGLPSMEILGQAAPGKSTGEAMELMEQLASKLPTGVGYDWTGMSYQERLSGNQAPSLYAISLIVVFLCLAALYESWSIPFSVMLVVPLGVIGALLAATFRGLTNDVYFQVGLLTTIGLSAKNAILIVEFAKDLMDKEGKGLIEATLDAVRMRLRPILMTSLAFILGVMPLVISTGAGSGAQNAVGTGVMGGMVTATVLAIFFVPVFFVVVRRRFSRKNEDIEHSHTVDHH

[6] = biological target: T1, Multidrug efflux pump subunit AcrB (Escherichia coli (strain K12)); assay: Inhibition of AcrB in Escherichia coli BW25113 assessed as potentiation of tetraphenylphosphonium induced antibacterial activity by measuring fold change in tetraphenylphosphonium MIC at 256 ug/ml measured after 18 hrs by checkerboard titration method relative to tetraphenylphosphonium alone; conditions: dose 256.0 µg/ml
[7] = biological target: T1, Multidrug efflux pump subunit AcrB (Escherichia coli (strain K12)); assay: Inhibition of AcrB in Escherichia coli BW25113 assessed as potentiation of tetraphenylphosphonium induced antibacterial activity by measuring fold change in tetraphenylphosphonium MIC at 128 ug/ml measured after 18 hrs by checkerboard titration method relative to tetraphenylphosphonium alone; conditions: dose 128.0 µg/ml

Compound: C[C@H](Cc1ccc(O)c(O)c1)[C@@H](C)Cc1ccc(O)c(O)c1 [MASOPROCOL]
Activity (Cell membrane [1]): Toxic

Compound: Oc1ccc(CCCCc2cc3cccc4ccc5cccc2c5c43)cc1O
Activity (Cell membrane [2]): Non-Toxic

fold change (FC) [5]: 4
Compound: Cc1ccc(C(=O)NCCc2ccc(O)c(O)c2)cc1
Activity (Cell membrane [3]): Toxic
MIC [4]: 64 µg/mL (≈ 236 µM)

fold change (FC) [6]: 32
Compound: Oc1ccc(CCCCCc2ccc(O)c(O)c2)cc1O

fold change (FC) [7]: 4
Compound: O=C(NCCc1ccc(O)c(O)c1)c1cc(O)c(O)c(O)c1
